Here are results for 95 molecules from PubChem BioAssay AID624380 (The Scripps Research Institute Molecular Screening Center, 2012).

Among all 2,300 compounds or so, about 120 (5.2%) were called active. These entries were drawn from the full list. Values without a mark were called inactive.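 Rule for the calls: active = mean activation above the mean of DMSO-only wells plus 3 SD (cut at about 0.5% in these data); inactive = the rest.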

Sequence of Mu-type opioid receptor (Homo sapiens) (P35372 whole entry, looked up, the tested form may be a part): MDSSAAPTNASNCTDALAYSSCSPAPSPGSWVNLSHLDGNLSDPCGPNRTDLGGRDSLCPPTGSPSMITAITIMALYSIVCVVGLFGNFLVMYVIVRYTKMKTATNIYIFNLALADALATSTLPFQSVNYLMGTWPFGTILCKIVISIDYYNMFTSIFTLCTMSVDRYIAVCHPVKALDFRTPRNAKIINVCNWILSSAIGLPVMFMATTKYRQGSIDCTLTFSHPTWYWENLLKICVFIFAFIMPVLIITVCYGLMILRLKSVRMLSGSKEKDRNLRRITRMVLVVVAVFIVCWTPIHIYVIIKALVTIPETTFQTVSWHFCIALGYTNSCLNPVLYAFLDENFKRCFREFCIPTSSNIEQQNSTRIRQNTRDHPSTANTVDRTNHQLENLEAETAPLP

The test addresses Mu-type opioid receptor (Homo sapiens) (UniProt P35372). The experiment in a line: OPRM1 agonists via beta-arrestin recruitment, confirmation, counter-screen for mouse HTR2A agonist project, cell-based, luminescence, single concentration (AID 624380). Conditions: U2OS OPRM1 beta-arrestin PathHunter, at 9.3 µM, active compounds read high, DMSO 0%, DAMGO 9.3 µM 100%. Summed up: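 Assay system – U2OS cells coexpressing OPRM1 and beta-arrestin with complementary beta-gal fragments · Amount – 1000 cells per well seeded a day ahead · Probe or stimulus – DAMGO reference agonist, 9.3 µM · Times – 3 h at 37 °C exposure, 1 h room-temperature detection · Detection – luminescence from restored beta-galactosidase · Read-out – percent activation scaled between DMSO-only and DAMGO-treated well medians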
In general terms: Recruitment of arrestin is a read-out of receptor activation apart from second messengers.
For `Cc1cc(C(=O)OCC(=O)N2c3ccccc3NC(=O)C2(C)C)c(C)n1-c1ccccc1`, the activation is -0.15%.

Regarding `COc1cccc(NC(=O)CSc2nnc(-c3cccnc3)o2)c1`, the activation was -0.3%.

Take `O=C1CC(c2cccc(Cl)c2)CC(O)=C1C=Nc1ccccc1` (stereo not given): the activation is -0.61%.

`Cc1cc([N+](=O)[O-])ccc1NC1CCCC1`: the activation was 0.02%. Take `COc1ccc(C2c3[nH]c4ccccc4c3C[C@H]3C(=O)N(CC(C)C)CC(=O)N23)c(OC)c1` (stereo not given in full): the activation is -0.31%. Consider `C/C(=N\NC(=O)COc1c(C)cccc1C)c1cccs1`, for which the activation is -0.05%.

Take `Cc1ccccc1CSCC(=O)NC(=O)NC(C)(C)C`: the activation was -0.45%. With `C=C1C(=O)OC2C1CCC(C)=CCCC1(C)OC21` (stereo not given), the activation was -0.63%. On to `O=C1CCc2cc(S(=O)(=O)N3CCC(C(=O)NCc4ccccc4Cl)CC3)ccc2N1`, for which the activation was -0.62%. With `O=C(O)c1ccc(S(=O)(=O)N2CCC(Cc3ccccc3)CC2)cc1`, the activation was -0.67%. For `CNCC(O)c1ccc(O)c(O)c1` (stereo not given), the activation is -0.22%. With `COC(=O)[C@]12CCCCC=C1N(CCC1=CCCCC1)C(=O)[C@H](CC(=O)NCC1CCCCC1)C2`, the activation was -0.46%. For `CC1(Cc2cccc(C#N)c2)C(=O)Nc2ccc(-c3cccc(C(F)(F)F)c3)cc21` (stereo not given) the value was -0.07%. For `CS(=O)(=O)c1ccc2nc(NC(=O)C3CCCCC3)sc2c1` the value was -0.72%; for `COc1ccc(CNC(=O)c2ccc(NS(=O)(=O)c3ccc4[nH]c(=O)[nH]c4c3)cc2)cc1OC`, -0.74%. As for `CCOC(=O)/C=c1\s/c(=C\c2ccccc2OC)c(=O)n1CC(=O)N1CCOCC1`, the activation was -0.62%. For the molecule `Cc1oc2cc(Br)c(O)c(Br)c2c1C(=O)c1ccccc1`, the activation is -0.51%. In the case of `Cc1c(C(=O)NCC2CC2)sc(=O)n1Cc1cccc(F)c1`, the activation was -0.53%. `CCOc1ccc(/C(O)=C2\C(=O)C(=O)N(c3ccc(OC)cc3)C2c2ccccc2[N+](=O)[O-])cc1` (stereo not given): the activation is -0.58%.

As for `COc1ccc2c(Cl)c(-c3nnco3)sc2c1`, the activation was -0.41%.

As to `COCCN(Cc1cc2cc3c(cc2nc1Cl)OCO3)C(=O)c1cccc(C)c1`, the activation was -0.33%. Consider `Cn1c2c(c(=O)n(C)c1=O)C(c1ccc(O)cc1)Nc1ccccc1O2` (stereo not given), for which the activation is -0.51%.

As to `O=C(COC(=O)c1cc(S(=O)(=O)N2CCOCC2)ccc1F)NC1CC1`, the activation is -0.39%.

`O=C(c1ccco1)N1CCN(CCOc2ccccc2)CC1`: the activation was -0.48%. Regarding `CCn1cc(C(=O)OCC(=O)Nc2cccc(C)c2)c(=O)c2ccc(C)nc21`, the activation is -0.4%. Turning to `CC(Nc1ccccc1)c1cccnc1` (stereo not given), the activation was -0.58%. For the molecule `Cc1ccc(C(=O)N/C(=C/c2cccs2)C(=O)N2CCCCC2)cc1`, the activation was -0.51%. Consider `CCOC(=O)[C@]12CCCC=C1N(Cc1ccc3c(c1)OCO3)C(=O)[C@H](CC(=O)NCc1cccs1)C2`, for which the activation was -0.19%. For `O=S(=O)(c1ccc(OCC(O)CN2CCN(c3ccccc3Cl)CC2)cc1)N1CCOCC1` (stereo not given), the activation was -0.67%.

Consider `C=CCn1c(=NC(=O)c2cccs2)sc2cc(NC(C)=O)ccc21`, for which the activation was 0.46%. For `O=C(Cc1ccsc1)N1CCN(S(=O)(=O)c2cc(C(F)(F)F)cc(C(F)(F)F)c2)CC1` the value was -0.45%; for `CCOCCCNC(=O)Cc1cc(=O)[nH]c(=O)[nH]1`, -0.49%. With `CC(=O)N1c2ccc(S(=O)(=O)N3CCC(C(=O)NC4CCCCC4C)CC3)cc2CC1C` (stereo not given), the activation was -0.74%.

As for `Cc1ccc(NC(=O)CCOc2ccccc2)cc1S(=O)(=O)Nc1ccccc1Cl`, the activation is -0.34%. `CC(C)Oc1ccccc1C(=O)NC(CO)C(=O)O` (stereo not given): the activation was -0.52%. Take `O=C(Nc1ccc2c(c1)[C@@H]1C[C@@H](CC(=O)N3CCCCC3)O[C@@H](CO)[C@@H]1O2)NC1CCCCC1`: the activation was -0.54%. Take `Cc1cccc(CN2CCN(C3CN(Cc4cn(Cc5cc(C)cc(C)c5)nn4)S(=O)(=O)C3)CC2)c1` (stereo not given): the activation was -0.64%.

`O=C(NCc1ccco1)c1cccn2c(=O)c3c4c(sc3nc12)CCCC4`: the activation was -0.39%. As to `CSc1nsc(SCC(=O)Nc2cc(C(=O)O)ccc2C)n1`, the activation is -0.51%. `CCn1c(SCC(=O)N2CCCC2=O)nc2ccccc21`: the activation was -0.43%. In the case of `COc1ccccc1CN1CCN(Cc2cc(OC)c(OC)cc2OC)CC1`, the activation was -0.5%.

For `CN(C)[C@@H]1C(=O)C(C(N)=O)=C(O)[C@@]2(O)C(=O)C3=C(O)c4c(O)ccc(Cl)c4[C@@H](O)[C@H]3C[C@@H]12`, the activation was -0.63%. For `CSc1ncnc2c1ncn2CCCNCc1cccs1` the value was -0.51%.

Take `O=C(CNCc1cccs1)Nc1cc(S(=O)(=O)N2CCCC2)ccc1Cl`: the activation was -0.34%. With `CC(C)c1cc(C(=O)O)on1` the figure was -0.13%.

`O=C(OCC(=O)N1CCOCC1)c1ccc2ccccc2c1`: the activation is -0.5%. As for `Fc1ccc2[nH]c3c(N4CCSCC4)ncnc3c2c1`, the activation is 1.59% (active). For `COc1ccc(/C(=N\O)c2nccc3cc(OC)c(OC)cc23)cc1OC` the value was -0.42%; for `Cc1ccc2nc(-c3ccncc3)cc(C(=O)Nc3ccncc3)c2c1`, 3.9% (active). With `CCCCNc1c(-c2cccc(Sc3ccc(OC)cc3)c2)nc2ccccn12` the figure was -0.06%; with `Cc1ccc(CN2CCN(c3ncccn3)CC2)c(C)c1`, -0.26%. For `COc1ccc(C(C)=O)cc1COC(=O)Cn1cnc2ccccc2c1=O` the value was 0.31%; for `O=C(Nc1cc(=O)[nH]c2ncnn12)c1ccccc1Cl`, -0.64%; for `COC(=O)CC(=O)N1CCN(c2ccc(Cl)c(Cl)c2)CC1`, -0.63%.

On to `COC(=O)[C@@]1(Cc2ccc(F)cc2)[C@H]2c3cc(C(=O)N(C)C)n(CCc4c[nH]c5ccc(OC)cc45)c3C[C@H]2CN1C(=O)c1ccccc1`, for which the activation is -0.5%. For `OCC1(Cc2ccccc2)CCN(Cc2cc3ccccc3o2)CC1` the value was 0.94% (active); for `N/C(=N\S(=O)(=O)c1cc(C(F)(F)F)cc(C(F)(F)F)c1)c1cccs1`, 0.39%; for `CCOC(=O)c1cc(-c2ccccc2C)n(Cc2cc(C)no2)n1`, -0.46%. Consider `Nc1cc(C(=O)N2CCN(c3ccccc3Cl)CC2)ccc1N1CC2CC(C1)c1cccc(=O)n1C2` (stereo not given), for which the activation was -0.61%. As to `C/C(=N\NC(=S)NC1CCCCC1)c1ccc(C)o1`, the activation was -0.73%.

Turning to `O=C(c1ccncc1)N1CCN(c2ccc3ccccc3n2)CC1`, the activation is 0.53% (active). Turning to `N#Cc1c(NC(=O)CCCl)sc2c1CCCCC2`, the activation was -0.23%. Regarding `FC(F)(F)COc1nc(N2CCCCC2)nc(N2CCNCC2)n1`, the activation was -0.49%. For `CCCCn1c(N)c(N(CC(C)C)C(=O)CSc2ccc([N+](=O)[O-])cc2)c(=O)[nH]c1=O`, the activation is -0.28%.

Consider `Cc1cccnc1C(NC(=O)C1CCN(Cc2ccc(Cl)c(Cl)c2)CC1)c1ccc(Cl)cc1` (stereo not given), for which the activation was -0.69%.

As for `CO/N=C/CC(=O)c1ccc(OC)cc1`, the activation is -0.34%. As for `Cc1ccc(NC(=O)CSc2nnc(COc3ccccc3C)o2)cc1`, the activation was -0.2%. In the case of `C[C@@H]1ON(C)[C@H]2C[C@H]3c4cc(N5CCN(C)CC5)ccc4CCN3C(=O)[C@@H]12`, the activation was -0.06%. For the molecule `COc1ccccc1Nc1nnc(SC(C)C(=O)NC2CC2)s1` (stereo not given), the activation is -0.47%.

For `O=C(Cc1ccccc1)n1nc(-c2ccccc2)nc1NCc1ccco1`, the activation was 0.54% (active). For `CCCCC(CC)CNC(=O)CCCCn1c(=O)[nH]c2ccsc2c1=O` (stereo not given) the value was -0.47%. Regarding `O=C(Nc1cccc2cccnc12)c1ccc2sc([C@H]3C[C@H](O)[C@@H](CO)O3)nc2c1`, the activation is 0.15%. With `N#CCSc1nn(-c2ccc(F)cc2)c(=S)s1`, the activation was -0.5%. Regarding `O=C(NCCCN1CCN(c2ccccc2F)CC1)C1CCC(=O)N1C1CCCCC1` (stereo not given), the activation is -0.51%. With `COc1cccc(OC)c1OCCN1CCN(C(=O)c2ccco2)CC1` the figure was -0.41%. On to `COC(=O)c1ccc(CSc2nnc(NC(C)C)s2)cc1`, for which the activation was -0.75%.

On to `COc1ccc(N2CC(C(=O)NCCN3C(=O)S/C(=C\c4cccnc4)C3=O)CC2=O)c(OC)c1` (stereo not given), for which the activation was -0.55%.

Take `Cc1cccc(CN2CCN(C3CN(Cc4ccccc4)S(=O)(=O)C3)CC2)c1` (stereo not given): the activation was -0.55%.

For the molecule `Nc1c(N(Cc2ccco2)C(=O)c2cccc(F)c2)c(=O)[nH]c(=O)n1Cc1ccccc1`, the activation was -0.45%. For `O=C(O)C1C2C=CC(O2)C1C(=O)NCCc1cccc(Cl)c1` (stereo not given) the value was -0.74%. Consider `COc1ccc(-c2nc3cc([N+](=O)[O-])ccc3o2)cc1OC`, for which the activation was 0.11%. Regarding `CCCN(CCc1ccccc1)C1CCc2c(O)cccc2C1` (stereo not given), the activation was 0.3%. Regarding `Cc1ccc2c(c1)NCC(C(=O)NC1CCC(C)CC1)O2` (stereo not given), the activation was -0.52%. For `COc1ccc(/C=N/Nc2ccccc2C(=O)O)cc1`, the activation is 0.45%. On to `NNc1cccc(C=Cc2ccccc2)cc1=O`, for which the activation was 0.48%.

On to `Oc1ccc(CN2CCN(c3ncccn3)CC2)cc1`, for which the activation was -0.36%. For `COC(=O)Cn1nc(-c2ccccc2)c2cc(Cl)ccc21` the value was -0.43%.

Regarding `COc1ccc2[nH]cc(CCN3C(=O)c4ccc(C(=O)O)cc4C3=O)c2c1`, the activation is -0.57%. As for `Cc1[nH]c2ccccc2c1CCN(Cc1cccs1)C(=S)NC(C)(C)C`, the activation is -0.25%.

As to `CCCC(=O)N=c1sc2cccc(F)c2n1C`, the activation is -0.39%. For the molecule `COc1ccc(NS(=O)(=O)c2cc(C(=O)Nc3ccccc3C(=O)O)ccc2C)cc1`, the activation was -0.47%. In the case of `CC(=O)c1ccc(OCC(=O)N(C)C2CCS(=O)(=O)C2)cc1` (stereo not given), the activation was -0.71%. For the molecule `Cc1ccc(S(=O)(=O)N2CCN(c3ncnc4ccccc34)CC2)cc1`, the activation is 0.43%. `COC(=O)c1cc(N2CCNCC2)nc2ccccc12`: the activation is -0.87%. As to `Cc1cc(C)n(S(=O)(=O)c2cccc([N+](=O)[O-])c2)n1`, the activation was -0.31%.
